Fam108B inh: counter-screen for RBBP9 inhibitors: inhibitors of mouse Fam108B; inhibition, % at 9.51 µM; AID 1947; recombinant Fam108B, FP-Rh probe fluorescence polarization; 300,000 compounds, 0.33% hits;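 active means inhibition above the screen mean inhibition plus 3 SD, computed separately per campaign, cut at about 18% in these data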;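 further: inhibitors lower polarization as less probe binds the enzyme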
LYPLA1 inh: counter-screen for PME1 inhibitors: inhibitors of human LYPLA1; inhibition, % at 5.9 µM; O75608; 320,000 compounds, 0.16% hits; recombinant LYPLA1, FP-Rh probe fluorescence polarization; AID 2174;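 active means inhibition above the mean of all tested compounds plus 3 SD, set per campaign, cut at about 14% in these data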;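 further: inhibitors block serine hydrolase probe labeling of LYPLA1 so polarization falls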
PAD4 inh: inhibitors of human PAD4 | Q9UM07 | recombinant PAD4, RCA probe fluorescence polarization | inhibition, % at 6.36 µM | 330,000 compounds, 0.41% hits | AID 485272;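 active means percent inhibition above a cutoff equal to the mean of all tested compounds plus 3 SD, cut at about 15% in these data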
RBBP9 inhibitor: blocks human serine hydrolase RBBP9; O75884; recombinant RBBP9, FP-Rh probe fluorescence polarization; inhibition, % at 7.94 µM; 220,000 compounds, 0.2% hits;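 active means inhibition above the campaign mean of all tested compounds plus 3 SD, cut at about 14% in these data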
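Test system: recombinant human RBBP9; Timing: 30 min then 45 min, 25 °C; Detection: fluorescence polarization; Control set: RBBP9 with DMSO as uninhibited control, no-protein wells as full inhibition; Compound dosing: one concentration, 7.94 µM nominal, 0.794% DMSO; Probe or stimulus: FP-Rh activity-based probe, 375 nM before mixing.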
PME-1 primary: PME-1 (human) inhibition. Q9Y570. recombinant PME-1, FP-Rh probe fluorescence polarization. inhibition, % at 5.9 µM. 320,000 compounds, 0.53% hits. AID 2130;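 active means inhibition above the campaign mean of all compounds plus 3 SD, cut at about 26% in these data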;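 further: competitive labeling of PME-1 active site by serine hydrolase directed probe; inhibitors block probe labeling so polarization falls and inhibition rises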
Target sequence (Q9Y570 whole entry, looked up): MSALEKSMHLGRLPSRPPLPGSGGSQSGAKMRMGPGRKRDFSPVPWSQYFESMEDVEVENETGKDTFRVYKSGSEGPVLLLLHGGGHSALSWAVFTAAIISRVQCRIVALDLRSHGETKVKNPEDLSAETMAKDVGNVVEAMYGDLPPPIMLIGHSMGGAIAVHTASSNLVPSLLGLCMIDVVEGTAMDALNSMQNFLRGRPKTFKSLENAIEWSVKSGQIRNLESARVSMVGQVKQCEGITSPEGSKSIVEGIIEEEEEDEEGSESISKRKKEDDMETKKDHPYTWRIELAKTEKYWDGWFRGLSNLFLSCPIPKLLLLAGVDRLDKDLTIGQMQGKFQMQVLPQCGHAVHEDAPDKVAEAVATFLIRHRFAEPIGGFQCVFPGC
LYPLA2 counter: blocks human lysophospholipase 2, a PME1 counter-screen; 320,000 compounds, 0.38% hits; AID 2177; recombinant LYPLA2, FP-Rh probe fluorescence polarization; inhibition, % at 5.9 µM; O95372;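 active means inhibition above the screen-wide mean plus 3 SD, limit set per campaign, cut at about 26% in these data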
Target sequence (O95372 whole entry, looked up): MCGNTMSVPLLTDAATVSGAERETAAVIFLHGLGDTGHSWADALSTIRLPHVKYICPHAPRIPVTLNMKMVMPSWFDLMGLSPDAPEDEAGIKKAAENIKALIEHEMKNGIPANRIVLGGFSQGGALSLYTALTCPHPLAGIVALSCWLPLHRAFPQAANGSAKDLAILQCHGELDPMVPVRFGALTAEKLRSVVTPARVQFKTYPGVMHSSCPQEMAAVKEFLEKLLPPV
LYPLA2 conf: counter-screen for PME1 inhibitors: confirmation of human LYPLA2 inhibitors; 1,100 compounds, 72% hits; recombinant LYPLA2, FP-Rh probe fluorescence polarization; shares compounds with LYPLA2 counter; inhibition, % at 5.9 µM;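 active means mean inhibition across replicates above the hit cutoff set in the primary screen, cut at about 26% in these data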;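 further: blocked labeling of the enzyme by serine hydrolase FP-Rh probe lowers polarization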
LYPLA2 gel ABPP: inhibitors of human LYPLA2. rhLYPLA2 in mouse brain proteome, gel ABPP FP-Rh. shares compounds with LYPLA2 counter. AID 652029. inhibition, % at 20 µM. 150 compounds, 30% hits;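 active means inhibition of LYPLA2 enzyme probe labeling above about 50%, limit read from the data; inactive means inhibition below that limit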;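 further: loss of FP-Rh probe labeling of the LYPLA2 gel band measured as band density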
Large screens that a line does not name were inactive (follow-up assays come after a bar, where shown). Sampled rows, rich in hits. Any-hit rate of the full collection: about 1.3%.

O=C(CC1SC(N2CCCC2)=NC1=O)Nc1ccc(C(=O)N2CCN(c3cccc(Cl)c3)CC2)cc1 (stereo not drawn)	LYPLA2 counter 30 (no result: RBBP9 inhibitor) | LYPLA2 conf 62 | LYPLA2 gel ABPP inactive
O=C(CCS(=O)(=O)c1ccc(Cl)cc1)NCCN1C(=O)S/C(=C\c2ccccc2F)C1=O	none
CCOC(=O)C1CCCN(C(=O)c2ccc(CNS(=O)(=O)c3ccc(C)cc3)cc2)C1 (stereo not drawn)	none
O=C(Nc1ccc(N2CCN(C(=O)c3cccs3)CC2)cc1)c1ccccc1Cl	LYPLA2 counter 41 (no result: RBBP9 inhibitor) | LYPLA2 conf 41
Cc1nc([N+](=O)[O-])c(Br)n1CC(=O)c1ccc2ccccc2c1	LYPLA2 counter 31 | LYPLA2 conf 30
CCOC(=O)N1CCN(S(=O)(=O)c2ccc(F)c(C(=O)Nc3cccc(Cl)c3C)c2)CC1	LYPLA2 counter 40 | LYPLA2 conf 41
COc1ccc(N2CCN(C(=O)c3ccc(N(C)S(=O)(=O)c4ccc(OC)cc4)cc3)CC2)cc1	LYPLA2 counter 54 | LYPLA2 conf 58 | LYPLA2 gel ABPP inactive
O=C(O)C1CC(=O)N(CCc2ccc(F)cc2)C1 (stereo not drawn)	none (no result: RBBP9 inhibitor)
Cn1nccc1C(=O)N1CCCC(N2CCN(c3cccc(C(F)(F)F)c3)CC2)C1 (stereo not drawn)	LYPLA2 counter 54 (no result: RBBP9 inhibitor) | LYPLA2 conf 52 | LYPLA2 gel ABPP inactive
CCCCCCCCNC(C)C(O)c1ccc(SC(C)C)cc1 (stereo not drawn)	LYPLA2 counter 40 | LYPLA2 conf 46
O=C(Nc1ccccc1C(=O)O)c1cc(S(=O)(=O)N2CCCCCC2)ccc1Cl	LYPLA2 counter 35 (no result: RBBP9 inhibitor) | LYPLA2 conf inactive
Cc1cc(C)c2c(n1)SCC(=O)N2CC(=O)Nc1ccc(Br)c(C)c1	LYPLA2 counter 56 (no result: RBBP9 inhibitor) | LYPLA2 conf 33
NC1=C(c2ccc([N+](=O)[O-])cc2)C(=O)CO1	none
COc1ccc(CCNC(=O)c2c[nH]c3ccccc3c2=O)cc1OC	none
CCCn1nnc(NC(=O)C(C)C)n1	none
CCN(CC)CCCNC(=O)c1sc2ncn(CC(=O)Nc3ccc(C)c(Cl)c3)c(=O)c2c1C	LYPLA2 counter 38 | LYPLA2 conf 40
CC(=O)NCCC(=O)Nc1sc2c(c1-c1nc3ccccc3[nH]1)CCCC2	none
N#Cc1cc([N+](=O)[O-])ccc1N1CCN(c2ccccc2O)CC1	none
Cc1nc(C(=O)NC2CCOCC2)sc1C1(C)CC(c2cccc([N+](=O)[O-])c2)=NO1 (stereo not drawn)	LYPLA2 counter 34 (no result: RBBP9 inhibitor) | LYPLA2 conf 45
Cc1c(Cc2ccccc2)c(=O)oc2cc(OCc3ccc(C(=O)O)cc3)ccc12	LYPLA2 counter 28 | LYPLA2 conf 52 | LYPLA2 gel ABPP inactive
NC(=O)CC(NC(=O)c1ccc(Br)cc1)c1ccc(N2CCN(c3ccccc3)CC2)c([N+](=O)[O-])c1 (stereo not drawn)	LYPLA2 counter 26 (no result: RBBP9 inhibitor) | LYPLA2 conf 28
CCc1nnc(NS(=O)(=O)c2ccc(NC(=S)NC(=O)/C=C/c3ccc([N+](=O)[O-])cc3)cc2)s1	LYPLA2 counter 67 | LYPLA2 conf 77 | LYPLA2 gel ABPP inactive
Cc1cc(C)c(C(=O)N2CCCC(N3CCN(c4cccc(C(F)(F)F)c4)CC3)C2)o1 (stereo not drawn)	LYPLA2 counter 52 (no result: RBBP9 inhibitor) | LYPLA2 conf 50 | LYPLA2 gel ABPP inactive
O=C1Nc2ccccc2/C1=C/c1ccc([N+](=O)[O-])cc1	none (no result: RBBP9 inhibitor)
CC(=O)Nc1cccc(C(=O)OCC(=O)c2ccc(S(=O)(=O)N3CCCCC3)cc2)c1	LYPLA2 counter 66 (no result: RBBP9 inhibitor) | LYPLA2 conf 62
COc1ccc(N2CCN(C(=O)CCNS(=O)(=O)c3cc(Br)cnc3N)CC2)cc1	LYPLA2 counter 32 (no result: RBBP9 inhibitor) | LYPLA2 conf inactive
Cc1ccc2c(c1)N(C(=O)CCC(=O)Nc1ccccc1Cl)CC(C)O2 (stereo not drawn)	none (no result: RBBP9 inhibitor)
Cc1nn(-c2ccccc2)c2c1C(c1ccc([N+](=O)[O-])cc1)C(C#N)=C(N)O2 (stereo not drawn)	none
O=C(NC1CCCc2ccccc21)C1CCN(S(=O)(=O)c2cccc3nonc23)CC1 (stereo not drawn)	none
N#C/C(=C(/O)c1ccco1)c1nc2ccccc2s1	none
CC1CC(C)CN(C(=O)c2cccc(N3C(=O)c4ccccc4C3=O)c2)C1 (stereo not drawn)	none (no result: Fam108B inh, RBBP9 inhibitor)
COc1ccc(Oc2ccc(N/C=C3\CCCC3=O)cc2)cc1	LYPLA2 counter 39 | LYPLA2 conf 37
COC(=O)c1ccc(/C=C/C(=O)OCC(=O)NCc2cccs2)cc1	none (no result: Fam108B inh, LYPLA1 inh, RBBP9 inhibitor, PME-1 primary, LYPLA2 counter)
CC(=O)Nc1ccc(NC(=O)CN(c2cc(Cl)ccc2Cl)S(C)(=O)=O)cc1	none
CNC(=O)COC(=O)c1ccc(Cl)c(S(=O)(=O)N2CCCC2)c1	LYPLA2 counter 28 | LYPLA2 conf inactive
OCC1(Cc2ccccc2)CCN(C2CCN(c3ccc(F)c(F)c3)CC2)CC1	none
Cc1ccc(C(=O)N2CCN(C)CC2)cc1S(=O)(=O)N1CCCCCC1	LYPLA2 counter 27 (no result: RBBP9 inhibitor) | LYPLA2 conf inactive
CC1=NN(c2ccccc2)C(=O)/C1=C\c1cn(-c2ccccc2)nc1C	none
O=C1CC(c2ccc(OCCCCCOc3ccc(C4CC(=O)NC4=O)cc3)cc2)C(=O)N1 (stereo not drawn)	LYPLA2 counter 40 | LYPLA2 conf 53 | LYPLA2 gel ABPP inactive
CCn1c(SCC(=O)c2ccc(F)cc2)nnc1-c1ccoc1C	LYPLA2 counter 35 | LYPLA2 conf inactive
O=C(NNc1ccccc1[N+](=O)[O-])Nc1cccc(Cl)c1	LYPLA2 counter 40 | LYPLA2 conf 46
Cc1ccc(C#CC[N+]2(CC#Cc3ccc(C)cc3)CCCCC2)cc1	none
COCCCNC(=O)c1sc2ncn(CC(=O)Nc3ccc(C)c(Cl)c3)c(=O)c2c1C	LYPLA2 counter 42 | LYPLA2 conf 35
Cc1ccc(/C=N/N=C/c2ccc(C)cc2)cc1	none
O=C(O)c1cc(NN=Nc2cccc([N+](=O)[O-])c2)cc([N+](=O)[O-])c1	LYPLA2 counter 28 | LYPLA2 conf 28
CCCOc1ccccc1/C=C(\C#N)C(=O)Nc1cccc(C)n1	none (no result: RBBP9 inhibitor)
CCN(CC)S(=O)(=O)c1ccc(N2CCOCC2)c(NC(=O)COc2ccc(C#N)cc2)c1	LYPLA2 counter 77 | LYPLA2 conf 79 | LYPLA2 gel ABPP 64
CCCc1cc(C(=O)NC2CCCN(Cc3ccccc3F)C2)no1 (stereo not drawn)	none (no result: RBBP9 inhibitor)
COc1ccc(CCNC(=O)COc2ccc(-c3ccc(C#N)cc3)cc2)cc1	none
COc1ccc(OC)c(NC(=O)NCCc2cccc(Cl)c2)c1	none
Cc1cccc(NC(=O)Nc2ccccn2)c1C	none

Assay outcomes (PubChem BioAssay)
